Laboratory results published in ChEMBL document CHEMBL3272179, “Synthetic metabolites of neurohypophyseal hormones. (Des-9-glycinamide)oxytocin and (des-9-glycinamide, des-8-leucine)oxytocin” (1976).
Active and inactive are the calls of the source. No cut-off for these calls is given here. Positions of bridges follow the written chain, without caps; N, C: chain ends. Residues, ends and D or L forms follow the SMILES beside them.

Legend:
Rattus norvegicus [1] = test: Antidiuretic activity in inactin- and ethanol-anesthetized, hydrated Sprague-Dawley rat assessed as maximal depression of rate of urine flow; type: functional
Procedure, shortened: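 Six male Sprague-Dawley rats, anesthetized with Inactin and ethanol and hydrated. Method of Jeffers et al. as modified by Sawyer. The effective response was the maximal depression of urine flow rate. Four-point design or matches against USP Posterior Pituitary Reference Standard.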

Gallus gallus [2] = test: Vasodepressor activity in conscious chicken; type: functional
Procedure, shortened: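 Conscious chickens, minimum three, procedure of Coon. Tested for agonist activity at up to 1 mg analog per injection. Four-point design or matches against USP Posterior Pituitary Reference Standard.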

Rattus norvegicus [3] = test: Pressor activity in atropinized and urethane-anesthetized rat at 1 mg; type: functional, organism-based
Procedure, shortened: (§1)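 Minimum of five atropinized, urethane-anesthetized male rats, following U.S. Pharmacopeia procedures. Tested for agonist and antagonist activity at single doses up to 1 mg. USP Posterior Pituitary Reference Standard used as reference.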

[4] = Oxytocic activity in uterine horns of rat […]; type: functional
Procedure, shortened: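 Six isolated uterine horns from three rats in natural estrus, with estrus confirmed by vaginal smear on the assay morning. Holton method as modified by Munsick, in Mg2+-free van Dyke-Hastings bathing solution. Four-point design or matches against USP Posterior Pituitary Reference Standard.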

Rattus norvegicus [5] = test: Pressor activity in atropinized and urethane-anesthetized rat; type: functional; procedure, shortened: as §1
Anura = test: Hydroosmotic activity in toad urinary bladder assessed as water transport; type: functional
Procedure, shortened: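 Water transport across toad urinary bladder measured by Bentley's method as modified by Eggena et al. At least five animals. Four-point design or matches against USP Posterior Pituitary Reference Standard.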

Gallus gallus [6] = test: Inhibition of oxytocin-induced vasodepressor activity in conscious chicken; type: functional, organism-based
Procedure, shortened: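 Analog and oxytocin injected simultaneously into conscious chickens (minimum three), procedure of Coon. Oxytocin held at 5×10^-11 mol while analog dose was raised stepwise to 5×10^-4 mol. Read-out was inhibition of the oxytocin vasodepressor response.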

SMILES	Activity (Rattus norvegicus [1]) [U/mg]	Activity (Gallus gallus [2]) [U/mg]	Activity (Rattus norvegicus [3])	Activity [4] [U/mg]	Activity (Rattus norvegicus [5]) [U/mg]	Activity (Anura) [×10⁻⁹ M]	inhibition (Gallus gallus [6])
CC[C@H](C)[C@@H]1NC(=O)[C@H](Cc2ccc(O)cc2)NC(=O)[C@@H](N)CSSC[C@@H](C(=O)N2CCC[C@H]2C(=O)O)NC(=O)[C@H](CC(N)=O)NC(=O)[C@H](CCC(N)=O)NC1=O (H-CYIQNCP-OH; disulfide 1-6)	0.06	0.1	inactive	2.7	–	–	–
CC[C@H](C)[C@@H]1NC(=O)[C@H](Cc2ccc(O)cc2)NC(=O)[C@@H](N)CSSC[C@@H](C(=O)N2CCC[C@H]2C(=O)N[C@@H](CC(C)C)C(=O)NCC(N)=O)NC(=O)[C@H](CC(N)=O)NC(=O)[C@H](CCC(N)=O)NC1=O [OXYTOCIN]	2.1	507	–	546	3.1	2.3	–
CC[C@H](C)[C@@H]1NC(=O)[C@H](Cc2ccc(O)cc2)NC(=O)[C@@H](N)CSSC[C@@H](C(=O)N2CCC[C@H]2C(=O)N[C@@H](CC(C)C)C(=O)O)NC(=O)[C@H](CC(N)=O)NC(=O)[C@H](CCC(N)=O)NC1=O (H-CYIQNCPL-OH; disulfide 1-6)	0.08	–	inactive	2.4	–	4	Active
